In ChEMBL document CHEMBL1122415, “Folate antagonists. 20. Synthesis and antitumor and antimalarial properties of trimetrexate and related 6-[(phenylamino)methyl]-2,4-quinazolinediamines” (1983):
Several values for one entry are separate records, joined by “and”; a condition that tells them apart may be missing. Identical values can stand only once.

Assays:
Plasmodium berghei [1] = assay: Antimalarial effect against trophozoite-induced Plasmodium berghei in mice (Mus musculus) after subcutaneous dose of 10 mg/kg; type: functional
Mus musculus [2] = assay: Antimalarial effect against trophozoite-induced Plasmodium berghei in mice (Mus musculus) after subcutaneous administration dose of 2.5 mg/kg; type: functional
Plasmodium berghei [3] = assay: Antimalarial effect against trophozoite-induced Plasmodium berghei in mice (Mus musculus) at 5 mg/kg subcutaneous dose; type: functional
Mus musculus [4] = assay: Antimalarial effect against trophozoite-induced Plasmodium berghei in mice (Mus musculus) after subcutaneous administration dose of 40 mg/kg; 1 survived after 60 days of postinfection; type: functional
Mus musculus [5] = species: Mus musculus; assay: Daily dose required for 90% parasitaemia in trophozoite induced Plasmodium berghei in 21 mice; type: functional
Outline: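 Oral suppressive test in mice against a normal drug-sensitive P. berghei strain. Drug given continuously in the diet for six consecutive days, with doses as free base equivalent. SD90 is the daily dose (mg/kg) giving 90% suppression of parasitemia versus control mice, estimated graphically on semilog paper.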

Mus musculus [6] = assay: Antimalarial effect against trophozoite-induced Plasmodium berghei in mice (Mus musculus) after subcutaneous administration dose of 640 mg/kg; type: functional
Plasmodium berghei [7] = assay: Antimalarial effect against trophozoite-induced Plasmodium berghei in mice (Mus musculus) at 20 mg/kg subcutaneous dose; type: functional
Plasmodium berghei [8] = assay: Antimalarial effect against trophozoite-induced Plasmodium berghei in mice (Mus musculus) at 40 mg/kg subcutaneous dose; type: functional
Plasmodium berghei [9] = assay: Antimalarial effect against trophozoite-induced Plasmodium berghei in mice (Mus musculus) at 320 mg/kg subcutaneous dose; type: functional
L1210 = assay: Molar concentration required to reduce the number of L1210 cells by 50% after incubation for 2 days; type: functional, Mus musculus; settings: read-out: ID50 (the source's name)
Outline: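 L1210 leukemia cells in tissue culture exposed to drug for 2 days. ID50 is the molar concentration that reduces L1210 cell number by 50%. Mithramycin is the reference drug.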

Plasmodium berghei [10] = assay: Antimalarial effect against trophozoite-induced Plasmodium berghei in mice (Mus musculus) at 80 mg/kg subcutaneous dose; type: functional
Mus musculus [11] = assay: Antimalarial effect against trophozoite-induced Plasmodium berghei in mice (Mus musculus) after subcutaneous administration dose of 40 mg/kg; 3 survived after 60 days of post infection; type: functional
Mus musculus [12] = assay: Antimalarial effect against trophozoite-induced Plasmodium berghei in mice (Mus musculus) after subcutaneous administration dose of 40 mg/kg; 2 survived after 60 days of postinfection; type: functional
Mus musculus [13] = assay: Antimalarial effect against trophozoite-induced Plasmodium berghei in mice (Mus musculus) after subcutaneous administration dose of 20 mg/kg; 2 survived after 60 days of postinfection; type: functional
Plasmodium berghei [14] = assay: Antimalarial effect against trophozoite-induced Plasmodium berghei in mice (Mus musculus) after subcutaneous dose of 160 mg/kg; type: functional
Mus musculus [15] = assay: Antimalarial effect against trophozoite-induced Plasmodium berghei in mice (Mus musculus) after subcutaneous administration dose of 1.25 mg/kg; type: functional
Mus musculus [16] = assay: Antimalarial effect against trophozoite-induced Plasmodium berghei in mice (Mus musculus) after subcutaneous administration dose of 80 mg/kg; 1 survived after 60 days of postinfection; type: functional
Mus musculus [17] = assay: Antimalarial effect against trophozoite-induced Plasmodium berghei in mice (Mus musculus) after subcutaneous administration dose of 160 mg/kg; 3 survived after 60 days of postinfection; type: functional
Plasmodium berghei [18] = assay: Change in mean survival time of Trophozoite-induced Plasmodium berghei infected mice (Mus musculus) after 160 mg/kg subcutaneous dose; 60 days survival; type: functional
Mus musculus [19] = assay: Antimalarial effect against trophozoite-induced Plasmodium berghei in mice (Mus musculus) after subcutaneous administration dose of 320 mg/kg; 3 survived after 60 days of postinfection; type: functional

Row | SMILES | Delta MST (Plasmodium berghei [1]) [days] | Delta MST (Plasmodium berghei [3]) [days] | SD90 (Mus musculus [5]) [mg/kg/day] | Delta MST (Plasmodium berghei [7]; 20 mg/kg) | IC50 (L1210; Mus musculus, L1210, 48 h) [nM] | IC50 (L1210) | Delta MST (Plasmodium berghei [7]) [days] | Delta MST (Plasmodium berghei [8]; 40 mg/kg) | Delta MST (Plasmodium berghei [10]; 80 mg/kg) | also measured
1 | CCc1nc(N)nc(N)c1-c1ccc(Cl)cc1 [PYRIMETHAMINE] | 5.3 | 3.1 |  |  |  |  |  |  |  | Delta MST (Mus musculus [2]): 4.7 days; Delta MST (Mus musculus [4]): 7.7 days and 6.1 days
2 | CC(=O)O.Nc1nc(N)c2cc(CNc3cccc(Cl)c3)ccc2n1.O.O | 0.3 |  | 8.5 | 0.7 days and 0.5 days | 46 | 70 nM |  |  |  | Delta MST (Mus musculus [6]): 9.9 days; Delta MST (Plasmodium berghei [8]): 1.7 days; Delta MST (Plasmodium berghei [9]; 320 mg/kg): 20.6 days and 16.4 days and 8.7 days; Delta MST (Plasmodium berghei [10]): 3.3 days
3 | Nc1nc(N)c2c(Cl)c(CN(C=O)c3ccc(Cl)c(Cl)c3)ccc2n1 | 7.9 |  |  | 21.9 days and 21.6 days |  |  |  |  |  | Delta MST (Mus musculus [2]; 2.5 mg/kg): 4.1 days and 3.1 days; Delta MST (Plasmodium berghei [8]): 21.9 days; Delta MST (Mus musculus [11]): 23.9 days; Delta MST (Plasmodium berghei [10]): 24.4 days
4 | CC(=O)O.Nc1nc(N)c2cc(CNc3ccc4cc(Cl)ccc4c3)ccc2n1.O.O | 3.3 |  |  | 8.3 days and 8.5 days | 140 | 260 nM |  |  |  | Delta MST (Mus musculus [12]): 20.6 days and 20.7 days
5 | Nc1nc(N)c2cc(N(Cc3ccc(Cl)c(Cl)c3)N=O)ccc2n1 |  | 2.9 |  |  |  |  |  |  |  | Delta MST (Plasmodium berghei [1]; 10 mg/kg): 7.5 days and 9.9 days; Delta MST (Mus musculus [13]): 20.9 days
6 | Nc1nc(N)c2cc(CN(C=O)c3ccc(Cl)c(C(F)(F)F)c3)ccc2n1 | 0.3 |  |  |  |  |  | 0.3 | 1.5 days and 1.7 days |  | Delta MST (Plasmodium berghei [14]; 160 mg/kg): 7.5 days and 6.3 days; Delta MST (Mus musculus [6]): 9.9 days; Delta MST (Plasmodium berghei [9]; 320 mg/kg): 12.5 days and 12.3 days
7 | CC(=O)O.Cc1c(CNc2ccc(Cl)cc2)ccc2nc(N)nc(N)c12 |  | 8.7 | 0.088 |  | 1.9 |  | 20.9 |  |  | Delta MST (Plasmodium berghei [1]; 10 mg/kg): 19.8 days and 25.9 days and 8.8 days; Delta MST (Mus musculus [2]): 0.7 days
8 | CC(=O)O.Nc1nc(N)c2c(Cl)c(CNc3ccc(Cl)c(Cl)c3)ccc2n1.O |  | 4.3 |  |  |  |  |  |  |  | Delta MST (Mus musculus [15]): 2.9 days
9 | Nc1nc(N)c2cc(CN(N=O)c3ccc(Cl)c(C(F)(F)F)c3)ccc2n1 | 1.3 |  |  | 5.1 days and 5.3 days |  |  |  | 10.9 days and 11.1 days |  | Delta MST (Mus musculus [16]; 80 mg/kg): 14.9 days and 15.2 days
10 | CC(=O)O.Cc1c(CNc2ccc(Cl)c(Cl)c2)ccc2nc(N)nc(N)c12 |  | 8.6 | 0.33 |  | 8.4 | 4.3 nM | 15.9 |  |  | Delta MST (Mus musculus [2]; 2.5 mg/kg): 7.2 days and 4 days; Delta MST (Mus musculus [13]): 15.8 days; Delta MST (Plasmodium berghei [8]): 29.8 days
11 | Nc1nc(N)c2cc(NCc3ccc(Cl)c(Cl)c3)ccc2n1 |  |  | 8.5 |  |  |  |  | 7.1 days and 2.7 days | 13.1 days and 7.3 days | Delta MST (Plasmodium berghei [14]): 9.9 days; Delta MST (Mus musculus [17]): 9.9 days
12 | CC(=O)O.Nc1nc(N)c2cc(CNc3ccc(Cl)c(C(F)(F)F)c3)ccc2n1.O.O |  |  |  |  |  |  | 5.1 | 10.5 days and 4.9 days | 27.2 days and 10.3 days | Delta MST (Plasmodium berghei [18]): 23.9 days; Delta MST (Plasmodium berghei [1]; 10 mg/kg): 4.9 days and 2.7 days; Delta MST (Plasmodium berghei [9]): 29.9 days
13 | CC(=O)O.Nc1nc(N)c2cc(CNc3cccc(Br)c3)ccc2n1 | 0.4 |  | 9 | 1.5 days and 1.8 days | 86 | 71 nM |  |  | 8.8 days and 10.2 days and 3.6 days | Delta MST (Plasmodium berghei [14]): 9.2 days; Delta MST (Plasmodium berghei [8]): 3.1 days; Delta MST (Plasmodium berghei [9]; 320 mg/kg): 9.2 days and 9.8 days; Delta MST (Mus musculus [19]): 9.2 days
14 | CC(=O)O.Nc1nc(N)c2cc(CN(N=O)c3ccc(Cl)c4ccccc34)ccc2n1 | 0.3 |  |  | 0.7 days and 0.5 days | 130 | 170 nM |  | 2.9 days and 2.7 days | 5.7 days and 5.9 days | Delta MST (Plasmodium berghei [14]; 160 mg/kg): 12.9 days and 13.1 days; Delta MST (Plasmodium berghei [9]; 320 mg/kg): 14.7 days and 14.9 days
15 | CC(=O)O.COc1cc(NCc2ccc3nc(N)nc(N)c3c2)cc(OC)c1OC.O | 0.3 |  | 62 |  | 57 | 87 nM | 0.7 | 0.7 days and 0.3 days |  | Delta MST (Plasmodium berghei [14]; 160 mg/kg): 4.9 days and 4.5 days; Delta MST (Plasmodium berghei [9]): 7.9 days
16 | Nc1nc(N)c2cc(CN(C=O)c3ccc4cc(Cl)ccc4c3)ccc2n1 |  |  |  | 0.5 days and 0.3 days | 250 | 150 nM |  | 1.5 days and 0.5 days |  | Delta MST (Plasmodium berghei [14]; 160 mg/kg): 10.9 days and 4.1 days; Delta MST (Mus musculus [6]): 16.9 days; Delta MST (Plasmodium berghei [9]; 320 mg/kg): 13.9 days and 13.7 days and 10.7 days
17 | CC(=O)N(Cc1ccc2nc(N)nc(N)c2c1)c1ccc(Cl)c(Cl)c1 | 0.9 |  | >15.1 |  | 300 | 190 nM | 1.3 |  | 8.3 days and 3.7 days and 4.1 days | Delta MST (Plasmodium berghei [8]): 3.7 days
18 | CC(=O)O.Nc1nc(N)c2cc(CNc3ccc(Cl)c4ccccc34)ccc2n1.O |  | 9.9 |  |  | 22 | 13 nM |  |  |  | Delta MST (Plasmodium berghei [1]; 10 mg/kg): 10.3 days and 10.5 days and 10.7 days; Delta MST (Mus musculus [2]): 5.5 days; Delta MST (Mus musculus [13]; 20 mg/kg): 11.9 days and 12.6 days and 12.9 days; Delta MST (Mus musculus [15]): 1.7 days
19 | CC(=O)O.Cc1c(CNc2cccc(Br)c2)ccc2nc(N)nc(N)c12.O |  | 7.7 | 0.2 | 12.6 days and 11.2 days and 7.7 days | 4.4 | 3.7 nM |  | 9.3 days and 11.2 days | 21.8 days and 9.2 days | Delta MST (Mus musculus [15]): 0.5 days
20 | CC(=O)O.Nc1nc(N)c2cc(CNc3ccc(Cl)cc3)ccc2n1.O.O |  |  | 1.9 |  | 27 | 35 nM | 5.1 |  | 6.9 days and 5.1 days | Delta MST (Plasmodium berghei [14]): 9.9 days; Delta MST (Plasmodium berghei [8]): 6.9 days
21 | CC(=O)O.Nc1nc(N)c2cc(CNc3ccc(Cl)c(Cl)c3)ccc2n1.O.O | 1.8 |  | 0.92 |  |  | 18 nM and 23 nM and 67 nM | 5.8 | 11.2 days and 5.8 days |  | Delta MST (Plasmodium berghei [14]; 160 mg/kg): 18.8 days and 19.8 days; Delta MST (Mus musculus [2]; 2.5 mg/kg): 0.4 days and 0.2 days; Delta MST (Mus musculus [17]; 160 mg/kg): 11.8 days and 12.1 days; Delta MST (Mus musculus [16]): 11.8 days
